Test results: ChEMBL document CHEMBL4368909, “Identification of Dihydrofuro[3,4- d]pyrimidine Derivatives as Novel HIV-1 Non-Nucleoside Reverse Transcriptase Inhibitors with Promising Antiviral Activities and Desirable Physicochemical Properties” (J Med Chem, 2019)
pEC50, pIC50: −log10 of the molar value. Converted amounts (≈) assume the structure as drawn.

Assays:
[1] = test system: Human immunodeficiency virus 1; assay: Antiviral activity against wild type HIV1 3B infected in human MT4 cells assessed as reduction in virus-induced cytopathic effect after 5 days by MTT assay; assay type: functional, organism-based; conditions: Human immunodeficiency virus 1, 3B, MT4, 120 h
[2] = Protein binding in human plasma at 2 uM after 5 hrs by LC/MS analysis; assay type: ADME, cell-free; conditions: read-out: PPB (converted)
[3] = target: Cytochrome P450 2C9 (Homo sapiens, UniProt P11712); assay: Inhibition of CYP2C9 in human liver microsomes using diclofenac as substrate after 10 mins in presence of NADPH; assay type: ADME
[4] = Sub-acute toxicity in Kunming mouse assessed as behavior abnormalities at 50 mg/kg/day, po administered for 2 weeks by hematoxylin and eosin staining-based assay; assay type: organism-based; conditions: in vivo, 336 h
Procedure, shortened: (§1)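 Mice were dosed orally at 50 mg/kg/day for 2 weeks and observed for behavioural abnormalities during treatment. Organs were then examined by hematoxylin–eosin staining.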

[5] = Cmax in Wistar rat at 20 mg/kg, po by LC-MS/MS analysis; assay type: ADME, organism-based; design: dose 20 mg/kg, route oral; conditions: in vivo
Procedure, shortened: (§2)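 Male/unspecified Wistar rats given one dose, 2 mg/kg intravenously or 20 mg/kg orally; plasma concentration–time profiles followed; PK parameters reported as mean ± SD, n = 5.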

[6] = test system: MT4; assay: Cytotoxicity against human MT4 cells after 5 days by MTT assay; assay type: cell-based; conditions: mt4, 120 h
[7] = Half life in Wistar rat at 20 mg/kg, po by LC-MS/MS analysis; assay type: ADME, organism-based; conditions: in vivo; procedure, shortened: as §2
[8] = Sub-acute toxicity in Kunming mouse assessed as effect on lungs at 50 mg/kg/day, po administered for 2 weeks by hematoxylin and eosin staining-based assay; assay type: organism-based; conditions: in vivo, 336 h; procedure, shortened: as §1
[9] = Cmax in Wistar rat at 2 mg/kg, iv by LC-MS/MS analysis; assay type: ADME, organism-based; design: dose 2 mg/kg, route intravenous; conditions: in vivo; procedure, shortened: as §2
[10] = test system: Human immunodeficiency virus 1; assay: Resistance factor, ratio of EC50 for HIV1 harboring reverse transcriptase E138K mutant to EC50 for wild type HIV1; assay type: functional
Procedure, shortened: (§3)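 The resistance factor is the EC50 against the mutant strain divided by the EC50 against wild-type HIV-1. Both were measured in MT-4 cells by MTT read-out of protection from virus-induced cytopathicity.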

[11] = Acute toxicity in Kunming mouse assessed as mortality at 800 mg/kg, po measured after 2 weeks; assay type: organism-based; conditions: in vivo, 336 h
Procedure, shortened: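 Kunming mice received a single intragastric dose of 800 mg/kg. Deaths and behaviour were observed over 2 weeks and compared with a control group.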

[12] = test system: Human immunodeficiency virus 1; assay: Resistance factor, ratio of EC50 for HIV1 harboring reverse transcriptase Y181C mutant to EC50 for wild type HIV1; assay type: functional; procedure, shortened: as §3
[13] = Aqueous solubility of the compound in FASSIF by HPLC analysis; assay type: physicochemical; conditions: simulated gi fluid
Procedure, shortened: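 Solubility read by HPLC in fasted state simulated intestinal fluid (FaSSIF).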

[14] = target: Human immunodeficiency virus type 1 reverse transcriptase (Human immunodeficiency virus 1, UniProt Q72547); assay: Inhibition of recombinant HIV1 reverse transcriptase using (DIG)-dUTP and biotin-labeled dNTPs as substrate after 1 hr by ELISA
[15] = Sub-acute toxicity in Kunming mouse assessed as effect on heart at 50 mg/kg/day, po administered for 2 weeks by hematoxylin and eosin staining-based assay; assay type: organism-based; conditions: in vivo, 336 h; procedure, shortened: as §1
[16] = target: Cytochrome P450 3A4 (Homo sapiens, UniProt P08684); assay: Inhibition of CYP3A4 in human liver microsomes using midazolam as substrate after 10 mins in presence of NADPH; assay type: ADME
[17] = AUC (0 to infinity) in Wistar rat at 20 mg/kg, po by LC-MS/MS analysis; assay type: ADME, organism-based; design: dose 20 mg/kg, route oral, time infinity; conditions: in vivo; procedure, shortened: as §2
[18] = Protein binding in rat plasma assessed as recovery rate at 2 uM after 5 hrs by LC/MS analysis; assay type: ADME, cell-free
[19] = test system: Human immunodeficiency virus 1; assay: Resistance factor, ratio of EC50 for HIV1 harboring reverse transcriptase L100I mutant to EC50 for wild type HIV1; assay type: functional; procedure, shortened: as §3

Cytochrome P450 2C9, sequence (P11712 whole entry): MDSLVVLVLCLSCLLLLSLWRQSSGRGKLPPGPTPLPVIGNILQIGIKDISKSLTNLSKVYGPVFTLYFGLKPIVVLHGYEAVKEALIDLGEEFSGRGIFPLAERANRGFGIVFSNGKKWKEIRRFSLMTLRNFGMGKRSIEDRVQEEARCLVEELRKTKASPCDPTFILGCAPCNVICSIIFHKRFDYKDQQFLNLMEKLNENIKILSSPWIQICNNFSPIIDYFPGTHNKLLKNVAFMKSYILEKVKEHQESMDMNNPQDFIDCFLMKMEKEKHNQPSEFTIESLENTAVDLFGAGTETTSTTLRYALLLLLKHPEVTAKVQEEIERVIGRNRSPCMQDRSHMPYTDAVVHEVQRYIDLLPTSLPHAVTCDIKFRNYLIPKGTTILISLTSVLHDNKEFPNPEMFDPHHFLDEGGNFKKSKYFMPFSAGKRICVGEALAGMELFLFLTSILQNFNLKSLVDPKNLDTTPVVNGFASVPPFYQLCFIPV
Cytochrome P450 3A4, sequence (P08684 whole entry): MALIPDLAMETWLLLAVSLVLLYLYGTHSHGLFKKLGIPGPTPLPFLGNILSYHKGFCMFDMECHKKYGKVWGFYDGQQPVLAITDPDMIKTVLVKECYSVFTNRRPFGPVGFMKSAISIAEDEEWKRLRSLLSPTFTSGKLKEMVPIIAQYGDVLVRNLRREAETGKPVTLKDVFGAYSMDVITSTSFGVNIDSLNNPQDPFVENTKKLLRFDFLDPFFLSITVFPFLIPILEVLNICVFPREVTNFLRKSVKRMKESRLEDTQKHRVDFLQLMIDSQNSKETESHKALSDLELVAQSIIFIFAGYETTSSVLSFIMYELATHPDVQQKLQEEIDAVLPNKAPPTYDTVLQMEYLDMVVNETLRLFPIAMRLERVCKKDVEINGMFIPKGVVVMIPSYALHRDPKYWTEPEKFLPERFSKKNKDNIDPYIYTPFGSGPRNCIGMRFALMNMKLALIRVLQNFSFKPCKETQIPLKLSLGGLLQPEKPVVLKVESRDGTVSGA

Question: With `Cc1cc(C#N)cc(C)c1Oc1nc(NC2CCN(Cc3ccc(C(N)=O)cc3)CC2)nc2c1COC2` as the compound, how does the pEC50 [1] read?
Answer: 8.80

Question: What about the fraction unbound at 5 h, 2 µM [2] of the same compound?
Answer: 0.07

Question: What about the pIC50 [3] of the same compound?
Answer: 4.33

Question: What about the Activity [4] of the same compound?
Answer: Non-Toxic

Question: And the Cmax [5]?
Answer: 400 ng/mL

Question: What about the CC50 [6] of the same compound?
Answer: > 250 µM

Question: And the half-life [7]?
Answer: 11.1 h

Question: What about the Activity [8] of the same compound?
Answer: Non-Toxic

Question: And the Cmax [9]?
Answer: 460 ng/mL

Question: What about the “Ratio EC50” value [10] of the same compound?
Answer: 4.4

Question: What about the Activity [11] of the same compound?
Answer: Non-Toxic

Question: What about the “Ratio EC50” value [12] of the same compound?
Answer: 2.8

Question: What about the solubility [13] of the same compound?
Answer: 32.5 µg/mL (≈ 65.2 µM)

Question: And the pIC50 [14]?
Answer: 7.29

Question: What about the Activity [15] of the same compound?
Answer: Non-Toxic

Question: What about the pIC50 [16] of the same compound?
Answer: < 4.30

Question: And the AUC(0-inf) [17]?
Answer: 1660 ng·h/mL

Question: What about the Drug recovery [18] of the same compound?
Answer: 77.9%

Question: What about the “Ratio EC50” value [19] of the same compound?
Answer: 1.5
